Measurements reported in paper PMC2889198 (Bioconjugate chemistry, 2009).

What was measured:
[1] = system: Androgen receptor N-terminal domain (AR-NTD), C-terminal His6-tag; assay: SPR binding kinetics of tris-NTA chip with His6-tagged AR-NTD; conditions: for kd Instant dissociation rate constant / ka Instant association rate constant: 25 °C, 1:1 binding model; for ka Instant association rate constant: Ni(II)-activated tris-NTA; for Kd: read-out: KD Equilibrium dissociation constant, 25 °C, 1:1 binding model
Summary of the method: (§1)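 Streptavidin chip washed with 50 mM NaOH/1 M NaCl and run in HBS-P pH 7.4 at 25 °C. Flow cell 1 is a blank; the others carry biotin-tris-NTA at about 50 RU. Each cycle: 5 mM NiCl2 activation, His6-protein injection (1–10 nM; mKate in 1 nM steps, 7 nM omitted), 0.3 M EDTA strip, 0.25% SDS/0.5 M NaCl rinse. Duplicates, double-referenced, global 1:1 Langmuir fit.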

[2] = system: Tumor necrosis factor alpha-stimulated gene-6 (TSG6), C-terminal His6-tag; assay: SPR binding kinetics of tris-NTA chip with His6-tagged TSG6; conditions: for ka Instant association rate constant / kd Instant dissociation rate constant: 25 °C, 1:1 binding model; for Kd: read-out: KD Equilibrium dissociation constant, 25 °C, 1:1 binding model
Summary of the method: as §1

[3] = system: Monomeric Katushka (mKate), C-terminal His6-tag; assay: SPR binding kinetics of tris-NTA chip with His6-mKate; conditions: for kd Instant dissociation rate constant / ka Instant association rate constant: 25 °C, 1:1 binding model; for ka Instant association rate constant: 1~10 nM analyte; for Kd: read-out: KD Equilibrium dissociation constant, 25 °C, 1:1 binding model
Summary of the method: as §1

His6-tagged peptide […] = assay: SPR binding kinetics of tris-NTA chip with His6-peptide; conditions: for ka Instant association rate constant / kd Instant dissociation rate constant: 25 °C, 1:1 binding model; for Kd: read-out: KD Equilibrium dissociation constant, 25 °C, 1:1 binding model
[4] = biological target: T1, Yeast cytosine deaminase (yCD), C-terminal His6-tag (Saccharomyces cerevisiae, UniProt Q12178); assay: SPR binding kinetics of tris-NTA chip with His6-tagged yCD; conditions: for kon: read-out: ka Instant association rate constant; for koff: read-out: kd Instant dissociation rate constant
T1 sequence (Q12178 with tags, fused parts or gaps): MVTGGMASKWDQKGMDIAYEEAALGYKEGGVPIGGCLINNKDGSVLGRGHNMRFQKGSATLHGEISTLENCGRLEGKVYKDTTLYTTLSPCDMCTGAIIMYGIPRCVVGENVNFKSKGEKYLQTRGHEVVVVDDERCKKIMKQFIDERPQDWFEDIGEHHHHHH
Summary of the method: as §1

[5] = biological target: hexahistidine (His6) tagged proteins; conditions: read-out: equilibrium dissociation constant KD between mono-NTA and His6; cited from earlier work

SMILES | kd Instant dissociation rate constant [1] | ka Instant association rate constant [1] | Kd [1] [nM] | ka Instant association rate constant [2] | kd Instant dissociation rate constant [2] | Kd [2] [nM] | kd Instant dissociation rate constant [3] | ka Instant association rate constant [3] | Kd [3] [nM] | ka Instant association rate constant (His6-tagged peptide […]) | kd Instant dissociation rate constant (His6-tagged peptide […]) | Kd (His6-tagged peptide […]) [nM] | kon [4] [M⁻¹ s⁻¹] | koff [4] [s⁻¹] | Kd [5] [nM]
O=C(O)CN(CC(=O)O)[C@@H](CCCNC(=O)CN(CC(=O)NCCC[C@@H](C(=O)O)N(CC(=O)O)CC(=O)O)[C@@H](CCCCNC(=O)CCCC[C@@H]1SC[C@@H]2NC(=O)N[C@@H]21)C(=O)NCCC[C@@H](C(=O)O)N(CC(=O)O)CC(=O)O)C(=O)O [Compound 6c] | 0.27 10^−3 S^−1 | 1.44 10^5 M^−1 S^−1 | 1.87 | 3.92 10^5 M^−1 S^−1 | 0.008 10^−3 S^−1 | 0.02 | 0.43 10^−3 S^−1 | 10.6 10^5 M^−1 S^−1 | 0.4 | 2.19 10^5 M^−1 S^−1 | 0.72 10^−3 S^−1 | 3.29 | 197000 | 0.00059 | 
O=C(O)CN(CC(=O)O)[C@@H](CCCCNC(=O)CCOCCOCCOCCOCCNC(=O)CN(CC(=O)NCCOCCOCCOCCOCCC(=O)NCCCC[C@@H](C(=O)O)N(CC(=O)O)CC(=O)O)[C@@H](CCCCNC(=O)CCCC[C@@H]1SC[C@@H]2NC(=O)N[C@@H]21)C(=O)NCCOCCOCCOCCOCCC(=O)NCCCC[C@@H](C(=O)O)N(CC(=O)O)CC(=O)O)C(=O)O [Compound 6a] | 1.29 10^−3 S^−1 | 0.94 10^5 M^−1 S^−1 | 13.7 | 6.89 10^5 M^−1 S^−1 | 4.84 10^−3 S^−1 | 7.03 | 1.53 10^−3 S^−1 | 5.38 10^5 M^−1 S^−1 | 2.84 | 3.09 10^5 M^−1 S^−1 | 3.97 10^−3 S^−1 | 12.8 |  |  | 
O=C(O)CN(CC(=O)O)[C@@H](CCCCNC(=O)CN(CC(=O)NCCCC[C@@H](C(=O)O)N(CC(=O)O)CC(=O)O)[C@@H](CCCCNC(=O)CCCC[C@@H]1SC[C@@H]2NC(=O)N[C@@H]21)C(=O)NCCCC[C@@H](C(=O)O)N(CC(=O)O)CC(=O)O)C(=O)O [Compound 6b] | 1.40 10^−3 S^−1 | 0.81 10^5 M^−1 S^−1 | 17.3 | 19.4 10^5 M^−1 S^−1 | 5.78 10^−3 S^−1 | 3 |  |  |  | 1.86 10^5 M^−1 S^−1 | 1.85 10^−3 S^−1 | 9.95 | 119000 | 0.00083 | 
O=C(O)CN(CC(=O)O)CC(=O)O [NTA, Nitrilotriacetic acid] |  |  |  |  |  |  |  |  |  |  |  |  |  |  | 10000
